Where “and” joins values, the source holds several entries; their conditions need not be identical. Equal values may be shown once.
What was measured:
Canis familiaris [1] = organism: Canis familiaris; assay: (§1) In vitro electrophysiological evaluation in canine cardiac ventricular muscle reported as % change for the functional refractory period (FRP) concentration range of 0.1-100 uM; set-up: species or system Canis lupus familiaris, Muscle tissue
In short: (§2)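 Canine right ventricular/papillary muscle strips in oxygenated Tyrode's, extracellular extra-stimulus conduction-interval method. FRP and CT are read from conduction-interval curves before and during rising concentrations. Compound is a 10 mM aqueous stock diluted into Tyrode's. Each strip is used once as its own control. Readouts are percent change from control at 10 μM, plus the maximum change with its concentration.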

Canis familiaris [2] = organism: Canis familiaris; assay: In vitro electrophysiological evaluation in canine cardiac ventricular muscle reported as maximum % change for conduction time(CT) at 0.1-100 uM concentration range; assay type: functional, Canis lupus familiaris, Muscle tissue
In short: (§3)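 Canine right ventricle and papillary muscle strips in oxygenated Tyrode's solution, fitted with stimulating and recording electrodes. The extra-stimulus conduction-interval method was adapted for in vitro use. FRP and CT were read from a conduction-interval curve before and after various compound concentrations, and expressed as percent change from control. Compounds were taken from 10 mM deionized-water stock into Tyrode's. Each strip was used once as its own control.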

Canis familiaris [3] = organism: Canis familiaris; assay: In vitro electrophysiological evaluation in canine cardiac ventricular muscle reported as maximum % change for functional refractory period (FRP) at 0.1-10 uM concentration range; set-up: species or system Canis lupus familiaris, Muscle tissue
Canis familiaris [4] = organism: Canis familiaris; assay: In vitro electrophysiological activity in canine cardiac Purkinje fibres given as maximum % change for action potential duration at 0.1-100 uM concentration; assay type: functional, Canis lupus familiaris, Purkinje fiber
In short: (§4)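 Canine cardiac Purkinje fibres, intracellular recording at 1 s basic cycle length, over cumulative concentration ranges. Compound 10 mM stock in deionized water diluted into Tyrode's. Each fibre used once as its own control. Value is the maximum % change from control in APD at 95% repolarization, with the concentration where it occurred; both values given if a biphasic response (>20% reversal) occurred.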

Canis familiaris [5] = organism: Canis familiaris; assay: In vitro electrophysiological activity in canine cardiac Purkinje fibres given as maximum % change for action potential duration at 0.1-10 uM concentration; assay type: functional, Canis lupus familiaris, Purkinje fiber; in short: as §4
Canis familiaris [6] = assay: Conduction time was determined by intraduodenal administration of two dosages of 10 mg/kg of compound in anesthetized dogs. Value was reported for experiment 1; assay type: functional, Canis lupus familiaris
In short: (§5)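 Anesthetized dogs given the compound intraduodenally, generally as two doses with the second a cumulative total (low/high). FRP and CT measured at 15, 30 and 45 min after dosing. HR and BP taken during nonpacing intervals. Values are percent change from control per animal. Activity criterion is FRP or CT prolonged ≥12%. Vehicle: 5% dextrose in water/tragacanth.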

Canis familiaris [7] = assay: Left ventricular refractory period was determined by intraduodenal administration of two dosages of 3 mg/kg of (high dose) compound in anesthetized dogs. Value was reported for experiment 3; assay type: functional, Canis lupus familiaris, Cardiac ventricle
In short: (§6)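 Anesthetized dogs, usually given two intraduodenal doses, with the second dose cumulative (low/high). Left ventricular FRP and CT were determined at 15, 30 and 45 min after dosing. HR and BP were measured during nonpacing intervals. Values are % change from control at low/high dose, for individual animals. The vehicle-stability set used 5% dextrose in water/tragacanth (n = 8).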

Canis familiaris [8] = organism: Canis familiaris; assay: In vitro electrophysiological evaluation in canine cardiac ventricular muscle reported as maximum % change for conduction time(CT) at 0.1-100 uM concentration range; Minimal (<IO%increase or a decrease in CT); assay type: functional, Canis lupus familiaris, Muscle tissue; in short: as §3
Canis familiaris [9] = organism: Canis familiaris; assay: In vitro electrophysiological evaluation in canine cardiac Purkinje fibres reported as % change for action potential duration at 1-100 uM concentration range; assay type: functional, Canis lupus familiaris, Purkinje fiber
In short: (§7)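 Canine cardiac Purkinje fibers, intracellular recording, paced at a basic cycle length of 1 s. APD95 and Vmax are recorded together across cumulative concentrations. Compound is a 10 mM aqueous stock diluted into Tyrode's solution. Each fiber is used once as its own control. Readouts are percent change from control at 10 μM, and the maximum change with the concentration where it occurred.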

Canis familiaris [10] = organism: Canis familiaris; assay: In vitro electrophysiological evaluation in canine cardiac Purkinje fibres reported as maximum percent change Vmax concentration range of 0.01-100 uM; […]; assay type: functional; conditions: Canis lupus familiaris; Purkinje fiber; in short: as §7
Canis familiaris [11] = assay: Heart rate was determined by intraduodenal administration of two dosages of 3 mg/kg of (high dose) compound in anesthetized dogs. Value was reported for experiment 3; assay type: functional, Canis lupus familiaris; in short: as §5
Canis familiaris [12] = assay: Left ventricular refractory period was determined by intraduodenal administration of two dosages of 3 mg/kg of (high dose) compound in anesthetized dogs. Value was reported for experiment 2; assay type: functional, Canis lupus familiaris, Cardiac ventricle; in short: as §6
Canis familiaris [13] = assay: Left ventricular refractory period was determined by intraduodenal administration of two dosages (high/low) of 10 g/kg of compound in anesthetized dogs. Value was reported for experiment 3; assay type: functional, Canis lupus familiaris, Cardiac ventricle; conditions: in the assay text read “10 mg/kg” for “10 g/kg”; in short: as §6
Canis familiaris [14] = organism: Canis familiaris; assay: In vitro electrophysiological evaluation in canine cardiac Purkinje fibres reported as percent change Vmax concentration range of 1-100 uM; assay type: functional; conditions: Canis lupus familiaris; Purkinje fiber; in short: as §7
Canis familiaris [15] = organism: Canis familiaris; assay: In vitro electrophysiological evaluation in canine cardiac Purkinje fibres reported as percent change Vmax concentration range of 0.01-100 uM; […]; assay type: functional; conditions: Canis lupus familiaris; Purkinje fiber; in short: as §7
Canis familiaris [16] = organism: Canis familiaris; assay: In vitro electrophysiological evaluation in canine cardiac ventricular muscle reported as % change for conduction time(CT) at 0.1-100 uM concentration range; Minimal (<IO%increase or a decrease in CT); assay type: functional, Canis lupus familiaris, Muscle tissue
Canis familiaris [17] = organism: Canis familiaris; assay: In vitro electrophysiological evaluation in canine cardiac Purkinje fibres reported as % change for action potential duration at 0.01-100 uM concentration range; assay type: functional, Canis lupus familiaris, Purkinje fiber; in short: as §7
Canis familiaris [18] = assay: Heart rate was determined by intraduodenal administration of two dosages of 10 mg/kg of (high dose) compound in anesthetized dogs. Value was reported for experiment 1; assay type: functional, Canis lupus familiaris
In short: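 Anesthetized dogs; compound given intraduodenally, generally as two doses, the second a cumulative (high) dose. LV functional refractory period and conduction time measured 15, 30 and 45 min after dosing; heart rate and blood pressure measured during nonpacing intervals. Values are % change from control, given per individual animal. Active if FRP or CT prolonged by ≥12%.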

Canis familiaris [19] = organism: Canis familiaris; assay: In vitro electrophysiological evaluation in canine cardiac Purkinje fibres reported as percent change Vmax concentration range of 0.1-10 uM; assay type: functional; conditions: Canis lupus familiaris; Purkinje fiber; in short: as §7
Canis familiaris [20] = organism: Canis familiaris; assay: In vitro electrophysiological evaluation in canine cardiac Purkinje fibres reported as percent change Vmax concentration range of 0.1-100 uM; Minimal (<IO%increase or a decrease in CT); assay type: functional; conditions: Canis lupus familiaris; Purkinje fiber
In short: (§8)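 Canine cardiac Purkinje fibres, intracellular microelectrode recording, paced at a basic cycle length of 1 s. APD95 and Vmax read simultaneously. Compound: 10 mM stock in deionized water, diluted into Tyrode's solution, tested over the stated concentration range. Each fibre used once as its own control. Result is % change from control, given at 10 µM or as the maximum with its concentration. M = <10% decrease or an increase in Vmax.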

Canis familiaris [21] = organism: Canis familiaris; assay: In vitro electrophysiological evaluation in canine cardiac Purkinje fibres reported as maximum percent change Vmax concentration range of 1-100 uM; assay type: functional; conditions: Canis lupus familiaris; Purkinje fiber; in short: as §7
Canis familiaris [22] = organism: Canis familiaris; assay: In vitro electrophysiological evaluation in canine cardiac Purkinje fibres reported as % change for action potential duration at 0.1-100 uM concentration range; assay type: functional, Canis lupus familiaris, Purkinje fiber; in short: as §8
Canis familiaris [23] = organism: Canis familiaris; assay: as §1; set-up: species or system Canis lupus familiaris, Muscle tissue; in short: as §3; remark: listed apart in the source
Canis familiaris [24] = organism: Canis familiaris; assay: In vitro electrophysiological evaluation in canine cardiac ventricular muscle reported as % change for the functional refractory period (FRP) concentration range of 0.1-10 uM; set-up: species or system Canis lupus familiaris, Muscle tissue; in short: as §2
Canis familiaris [25] = organism: Canis familiaris; assay: In vitro electrophysiological evaluation in canine cardiac ventricular muscle reported as maximum % change for conduction time(CT) at 0.1-10 uM concentration range; Minimal (<IO%increase or a decrease in CT); assay type: functional, Canis lupus familiaris, Muscle tissue; in short: as §2
Canis familiaris [26] = assay: Conduction time was determined by intraduodenal administration of two dosages of 1 mg/kg (low dose) of compound in anesthetized dogs. Value was reported for experiment 3; assay type: functional, Canis lupus familiaris; in short: as §5

In the case of CCCCCCC[N+](CC)(CC)CCCCc1ccc(Cl)cc1.O=P([O-])(O)O [CLOFILIUM PHOSPHATE], the “FRP at 10microM” value (Canis familiaris [1]) is reported as -3%, the CT (Canis familiaris [2]) is reported as 19% and the FRP (Canis familiaris [3]) is reported as 38%. The APD95 (Canis familiaris [4]) was 52% and 46%, the APD95 (Canis familiaris [5]) was 52% and the CT (Canis familiaris [6]) was -7%. The “LV FRP” value (Canis familiaris [7]) was 4%, the CT (Canis familiaris [8]) was <10% and the APD95 (Canis familiaris [9]) was 49% and 18%. For the same compound, the Vmax (Canis familiaris [10]) was < 10%, the HR (Canis familiaris [11]) was -7% and the “LV FRP” value (Canis familiaris [12]) was 2%. For the same compound, the L (Canis familiaris [13]) was 23%, the Vmax (Canis familiaris [14]) was -50% and -49% and the Vmax (Canis familiaris [15]) was < 10%. For the same compound, the CT (Canis familiaris [16]) was <10%, the APD95 (Canis familiaris [17]) was 27% and 55% and the HR (Canis familiaris [18]) was -24%. For the same compound, the Vmax (Canis familiaris [19]) was -11%, the Vmax (Canis familiaris [20]) was < 10% and the Vmax (Canis familiaris [21]) was -69% and -65%. The APD95 (Canis familiaris [22]) was 48% and 46%, the FRP (Canis familiaris [23]) was 11% and 5% and the FRP (Canis familiaris [24]) was 38%. The CT (Canis familiaris [25]) was <10% and the CT (Canis familiaris [26]) was 0%.

Source: ChEMBL document CHEMBL1123566, “Synthesis and cardiac electrophysiological activity of 2- and 3-[(substituted phenyl)alkyl]quinuclidines. Structure-activity relationships” (1987)
